Results from ChEMBL document CHEMBL1149092, “Studies on pyrrolopyrimidines as selective inhibitors of multidrug-resistance-associated protein in multidrug resistance” (J Med Chem, 2004).

What was measured:
[1] = target: Multidrug resistance-associated protein 1 (Homo sapiens, UniProt P33527); test: Inhibitory activity against human transporter MRP1 (Multidrug resistance associated protein 1) expressed in COR.L23/R cell line
Outline: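 Tritiated daunomycin (0.3 μCi/mL) accumulation in COR.L23/R cells (MRP-expressing human NSCLC MDR subline), seeded 48 h before the assay. Cells were washed and cell-associated radioactivity measured. 100% accumulation was set with 100 μM verapamil.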

[2] = target: ATP-dependent translocase ABCB1 (Mus musculus, UniProt P06795); test: Inhibitory activity against mouse transporter Pgp (P-glycoprotein) expressed in EMT6/AR1.0 cell line
Outline: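 Accumulation protocol run as for MRP1, but in the Pgp-expressing murine mammary carcinoma EMT6/AR1.0 subline. IC50 is the mean of at least three experiments.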

[3] = Area under curve when injected intraperitoneally in BALB/C mice at a dose of 20 mg/kg; type: ADME, organism-based; parameters: dose 20 mg/kg, route intraperitoneal; conditions: mouse, in vivo, ip
Outline: (§1)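 Female Balb/c mice, three to four per time point, were dosed iv, ip or po at 20–50 mg/kg. Blood was taken by cardiac puncture under anesthesia from 0.03 to 24 h. Plasma was methanol-extracted and analysed by HPLC. AUC (linear/log trapezoidal) and t1/2 were derived by noncompartmental analysis.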

[4] = (§2) Area under curve when injected intravenously in BALB/C mice at a dose of 20 mg/kg; type: ADME, organism-based; parameters: dose 20 mg/kg, route intravenous; conditions: BALB/C, mouse, in vivo, iv; outline: as §1
[5] = Area under curve when injected perorally in BALB/C mice at a dose of 50 mg/kg; type: ADME, organism-based; parameters: dose 50 mg/kg, route oral; conditions: mouse, in vivo, po; outline: as §1
[6] = Maximal plasma concentration in BALB/C mice after 20 mg/kg intraperitoneal dose; type: ADME, organism-based; parameters: dose 20 mg/kg, route intraperitoneal; conditions: mouse, ip; outline: as §1
[7] = (§3) Maximal plasma concentration in BALB/C mice after 20 mg/kg intravenous dose; type: ADME, organism-based; parameters: dose 20 mg/kg, route intravenous; conditions: BALB/C, mouse, plasma; outline: as §1
[8] = Maximal plasma concentration in BALB/C mice after 50 mg/kg oral dose; type: ADME, organism-based; parameters: dose 50 mg/kg, route oral; conditions: mouse; outline: as §1
[9] = Half life in BALB/C mice at the dose of 50 mg/kg by p.o. administration; type: ADME, organism-based; parameters: dose 50 mg/kg, route oral; conditions: mouse, in vivo, po; outline: as §1
[10] = Half life in BALB/C mice at the dose of 20 mg/kg by i.p. administration; type: ADME, organism-based; parameters: dose 20 mg/kg, route intraperitoneal; conditions: mouse, in vivo, ip; outline: as §1
[11] = (§4) Half life in BALB/C mice at the dose of 20 mg/kg by i.v. administration; type: ADME, organism-based; parameters: dose 20 mg/kg, route intravenous; conditions: mouse, in vivo, iv; outline: as §1
[12] = Bioavailability in mouse (BALB/C) (dose 50 mg/kg p.o.); conditions: in vivo, po
[13] = Bioavailability in mouse (BALB/C) (dose 20 mg/kg i.p.); conditions: in vivo, ip
[14] = target: Cytochrome P450 3A4 (Homo sapiens, UniProt P08684); test: Inhibitory concentration to inhibit MRP1 in CYP 3A4 assay
[15] = Half life in BALB/C mice at the dose of 50 mg/kg by p.o. administration; conditions: mouse, in vivo, po
[16] = Half life in BALB/C mice at the dose of 50 mg/kg by i.p. administration; type: ADME, organism-based; parameters: dose 50 mg/kg, route intraperitoneal; conditions: mouse, in vivo, ip; outline: as §1
[17] = tested on: Mus musculus; test: as §2; type: ADME, organism-based; parameters: dose 20 mg/kg, route intravenous; conditions: in vivo, iv; outline: as §1
[18] = tested on: Mus musculus; test: as §3; type: ADME, organism-based; parameters: dose 20 mg/kg, route intravenous; conditions: in vivo; outline: as §1
[19] = tested on: Mus musculus; test: as §4; type: ADME, organism-based; parameters: dose 20 mg/kg, route intravenous; conditions: in vivo, iv; outline: as §1

Chain of Cytochrome P450 3A4 (P08684 whole entry): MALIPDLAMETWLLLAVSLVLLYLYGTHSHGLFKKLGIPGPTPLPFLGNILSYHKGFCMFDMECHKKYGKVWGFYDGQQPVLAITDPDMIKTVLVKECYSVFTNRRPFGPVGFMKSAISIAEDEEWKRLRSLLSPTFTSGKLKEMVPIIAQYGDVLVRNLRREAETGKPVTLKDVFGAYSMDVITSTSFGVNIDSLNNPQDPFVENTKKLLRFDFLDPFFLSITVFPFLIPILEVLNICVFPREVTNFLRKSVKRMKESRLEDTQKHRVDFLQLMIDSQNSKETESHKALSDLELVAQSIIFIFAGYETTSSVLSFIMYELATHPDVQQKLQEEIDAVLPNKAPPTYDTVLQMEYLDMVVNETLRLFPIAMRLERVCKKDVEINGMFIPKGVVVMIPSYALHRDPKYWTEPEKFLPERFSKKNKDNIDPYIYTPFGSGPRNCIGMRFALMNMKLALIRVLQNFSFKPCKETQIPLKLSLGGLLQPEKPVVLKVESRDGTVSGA
Chain of Multidrug resistance-associated protein 1 (P33527 whole entry): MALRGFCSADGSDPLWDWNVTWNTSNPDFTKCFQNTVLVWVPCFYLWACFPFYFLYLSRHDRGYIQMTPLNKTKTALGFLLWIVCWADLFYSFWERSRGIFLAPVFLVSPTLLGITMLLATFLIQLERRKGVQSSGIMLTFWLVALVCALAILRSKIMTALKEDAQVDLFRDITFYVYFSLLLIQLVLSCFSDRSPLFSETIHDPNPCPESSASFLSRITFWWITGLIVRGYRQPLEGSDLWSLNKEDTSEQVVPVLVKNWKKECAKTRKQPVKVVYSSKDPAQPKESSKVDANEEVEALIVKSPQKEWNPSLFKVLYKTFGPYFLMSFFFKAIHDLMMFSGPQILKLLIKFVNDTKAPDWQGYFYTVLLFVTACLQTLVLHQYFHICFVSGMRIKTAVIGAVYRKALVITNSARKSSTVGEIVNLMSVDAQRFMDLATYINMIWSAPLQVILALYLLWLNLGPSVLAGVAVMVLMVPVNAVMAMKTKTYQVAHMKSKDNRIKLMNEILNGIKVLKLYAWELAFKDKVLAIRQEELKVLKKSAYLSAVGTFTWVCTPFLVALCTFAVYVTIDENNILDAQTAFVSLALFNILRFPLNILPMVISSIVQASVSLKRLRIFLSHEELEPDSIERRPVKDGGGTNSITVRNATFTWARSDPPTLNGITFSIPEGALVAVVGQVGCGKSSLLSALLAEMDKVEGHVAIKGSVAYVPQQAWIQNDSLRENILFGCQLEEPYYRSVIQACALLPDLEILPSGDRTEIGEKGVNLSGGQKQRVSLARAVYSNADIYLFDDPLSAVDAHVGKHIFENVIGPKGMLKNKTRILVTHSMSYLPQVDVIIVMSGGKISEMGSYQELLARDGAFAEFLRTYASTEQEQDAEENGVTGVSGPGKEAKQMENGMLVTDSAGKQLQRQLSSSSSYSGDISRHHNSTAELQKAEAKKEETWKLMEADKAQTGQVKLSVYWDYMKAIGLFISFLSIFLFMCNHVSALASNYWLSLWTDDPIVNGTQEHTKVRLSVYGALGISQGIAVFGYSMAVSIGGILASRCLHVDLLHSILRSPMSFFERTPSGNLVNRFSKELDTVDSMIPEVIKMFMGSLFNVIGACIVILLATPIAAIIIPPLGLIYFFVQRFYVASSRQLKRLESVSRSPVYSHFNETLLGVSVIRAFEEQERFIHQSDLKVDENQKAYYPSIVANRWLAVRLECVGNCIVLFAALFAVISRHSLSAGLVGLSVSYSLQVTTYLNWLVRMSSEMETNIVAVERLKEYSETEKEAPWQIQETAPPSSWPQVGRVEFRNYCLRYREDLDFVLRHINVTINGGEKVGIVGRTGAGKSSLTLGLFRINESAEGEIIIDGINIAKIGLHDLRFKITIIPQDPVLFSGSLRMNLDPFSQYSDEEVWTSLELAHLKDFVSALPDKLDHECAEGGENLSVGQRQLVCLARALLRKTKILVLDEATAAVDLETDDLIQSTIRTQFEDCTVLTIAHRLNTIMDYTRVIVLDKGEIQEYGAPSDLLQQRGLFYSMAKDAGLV
Chain of ATP-dependent translocase ABCB1 (P06795 whole entry): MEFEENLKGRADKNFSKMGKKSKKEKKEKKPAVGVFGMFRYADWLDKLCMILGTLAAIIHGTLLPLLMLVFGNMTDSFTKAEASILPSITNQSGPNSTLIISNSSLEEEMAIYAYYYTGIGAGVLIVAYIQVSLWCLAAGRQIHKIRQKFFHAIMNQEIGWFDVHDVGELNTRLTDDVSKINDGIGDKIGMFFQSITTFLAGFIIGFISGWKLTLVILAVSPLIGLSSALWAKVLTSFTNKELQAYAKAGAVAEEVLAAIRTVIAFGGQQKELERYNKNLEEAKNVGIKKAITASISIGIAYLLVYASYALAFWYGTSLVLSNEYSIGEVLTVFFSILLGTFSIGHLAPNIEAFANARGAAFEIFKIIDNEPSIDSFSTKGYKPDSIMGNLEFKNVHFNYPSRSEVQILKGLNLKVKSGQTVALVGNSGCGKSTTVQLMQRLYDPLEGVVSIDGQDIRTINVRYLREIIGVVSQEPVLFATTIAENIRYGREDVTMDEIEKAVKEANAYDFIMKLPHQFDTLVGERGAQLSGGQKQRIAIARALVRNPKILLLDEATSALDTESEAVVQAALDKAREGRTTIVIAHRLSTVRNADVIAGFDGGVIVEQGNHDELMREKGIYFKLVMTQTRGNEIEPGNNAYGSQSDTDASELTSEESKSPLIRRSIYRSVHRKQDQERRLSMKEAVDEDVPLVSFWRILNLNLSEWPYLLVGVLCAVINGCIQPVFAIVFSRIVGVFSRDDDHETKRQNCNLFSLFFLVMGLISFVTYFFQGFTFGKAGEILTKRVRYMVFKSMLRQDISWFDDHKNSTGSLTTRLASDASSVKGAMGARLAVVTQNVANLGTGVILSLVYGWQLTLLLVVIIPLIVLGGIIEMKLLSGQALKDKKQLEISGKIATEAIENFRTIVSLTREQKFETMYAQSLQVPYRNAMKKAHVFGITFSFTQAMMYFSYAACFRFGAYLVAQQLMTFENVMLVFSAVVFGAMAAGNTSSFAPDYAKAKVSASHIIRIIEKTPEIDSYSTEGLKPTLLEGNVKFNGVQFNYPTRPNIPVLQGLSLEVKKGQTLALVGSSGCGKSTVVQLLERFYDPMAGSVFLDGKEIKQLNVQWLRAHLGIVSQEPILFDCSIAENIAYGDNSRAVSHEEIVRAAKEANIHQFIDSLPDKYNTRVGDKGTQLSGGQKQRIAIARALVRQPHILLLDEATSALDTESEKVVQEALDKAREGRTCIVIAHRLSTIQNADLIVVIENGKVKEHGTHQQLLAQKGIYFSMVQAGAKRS

| IC50 [1] [µM] | IC50 [2] [µM] | SMILES | further results |
| --- | --- | --- | --- |
| 20.9 | 5.4 | N#Cc1c2n(c3c(NS(=O)(=O)Cc4ccccc4)ncnc13)CCCC2 |  |
| 0.57 | 23.7 | CC(=O)Nc1ccc(-c2nc(N3CCN(CCc4ccccc4)CC3)c3c(n2)c(C#N)c2n3CCCC2)cc1 |  |
| 2.3 | 16.2 | COc1cccc(CCN2CCN(c3ncnc4c(C#N)c5n(c34)CCCC5)CC2)c1 |  |
| > 50 |  | COc1ccc(CCN2CCN(c3ncnc4c(C#N)c5n(c34)CCCC5)CC2)cc1 |  |
| 0.138 | > 50 | NC(=O)c1c2n(c3c(N4CCN(CCc5ccc(F)c(F)c5)CC4)ncnc13)CCCC2 | AUC [3]: 13100 ng·h/mL; AUC [4]: 25000 ng·h/mL; AUC [5]: 44900 ng·h/mL; Cmax [6]: 4.43 µM; Cmax [7]: 28 µM; Cmax [8]: 8.37 µM; half-life [10]: 6.35 h; half-life [11]: 1.47 h; IC50 [14]: 45.8 µM; bioavailability [12]: 71.6%; bioavailability [13]: 52%; half-life [15]: 6.86 h |
| 0.955 | 10.6 | N#Cc1c2n(c3c(N4CCN(CCc5ccccc5Cl)CC4)ncnc13)CCCC2 |  |
| 0.399 | 9.2 | N#Cc1c2n(c3c(N4CCN(CCc5ccc(Cl)cc5)CC4)ncnc13)CCCC2 |  |
| 0.92 | 17.9 | N#Cc1c2n(c3c(N4CCN(CCc5cccc(Cl)c5)CC4)ncnc13)CCCC2 |  |
|  | 4.95 | O=C(Nc1cccnc1)c1c2n(c3c(N4CCN(CCc5ccc(F)c(F)c5)CC4)ncnc13)CCCC2 | AUC [4]: 40600 ng·h/mL; AUC [5]: 56400 ng·h/mL; Cmax [7]: 24.5 µM; Cmax [8]: 14.3 µM; half-life [16]: 4.48 h; half-life [9]: 3.75 h; half-life [11]: 6.72 h; bioavailability [12]: 55.5%; bioavailability [13]: 45.6% |
| 6.65 | 14 | N#Cc1c2n(c3c(N4CCN(S(=O)(=O)Cc5ccccc5)CC4)ncnc13)CCCC2 |  |
| 0.675 | > 50 | c1ccc(CCN2CCN(c3ncnc4c(-c5ncccn5)c5n(c34)CCCC5)CC2)cc1 |  |
| 0.229 | 10.5 | N#Cc1c2n(c3c(N4CCN(CCc5ccc(F)c(F)c5)CC4)ncnc13)CCCC2 |  |
| 0.061 | 3.4 | O=C(NCc1ccccn1)c1c2n(c3c(N4CCN(CCc5ccc(F)c(F)c5)CC4)ncnc13)CCCC2 | AUC [4]: 7380 ng·h/mL; Cmax [7]: 11.4 µM; half-life ([11]; BALB/C): 2.5 h; IC50 [14]: 30.1 µM |
| 0.887 | 13 | N#Cc1c2n(c3c(N4CCN(CCc5ccccc5)CC4)nc(I)nc13)CCCC2 |  |
| 0.65 | 3.7 | Cc1nc(-c2c3n(c4c(N5CCN(CCc6ccccc6)CC5)ncnc24)CCCC3)no1 |  |
| 0.523 | 12.9 | N#Cc1c2n(c3c(N4CCN(CCc5ccc([N+](=O)[O-])cc5)CC4)ncnc13)CCCC2 |  |
| 9 | 33 | CN(CCc1ccccc1)c1ncnc2c(C#N)c3n(c12)CCCC3 |  |
| 3.9 |  | N#Cc1c2n(c3c(SCc4ccc(Cl)cc4)ncnc13)CCCCC2 |  |
| 0.41 | 9.67 | N#Cc1c2n(c3c(N4CCN(CCc5cccc([N+](=O)[O-])c5)CC4)ncnc13)CCCC2 |  |
| 0.043 | 3.7 | COc1cccc(CNC(=O)c2c3n(c4c(N5CCN(CCc6ccc(F)c(F)c6)CC5)ncnc24)CCCC3)c1OC | AUC [17]: 12000 ng·h/mL; Cmax [18]: 4 µM; T1/2 [19]: 0.8 h; IC50 [14]: 2.44 µM |
| 0.69 | 9.63 | N#Cc1c2n(c3c(N4CCN(CCc5ccccc5)CC4)ncnc13)CCCC2 |  |

Further lines, the molecule ahead of its results:

| SMILES | IC50 [1] [µM] | IC50 [2] [µM] | further results |
| --- | --- | --- | --- |
| Cc1nc(-c2c3n(c4c(N5CCN(CCc6ccccc6)CC5)ncnc24)CCCC3)sc1C | 0.533 | 6 |  |
| CCNC(=O)c1c2n(c3c(N4CCN(CCc5ccc(F)c(F)c5)CC4)ncnc13)CCCC2 |  | 4.79 | AUC [3]: 14600 ng·h/mL; AUC [4]: 16900 ng·h/mL; AUC [5]: 21100 ng·h/mL; Cmax [6]: 7.34 µM; Cmax [7]: 18.3 µM; Cmax [8]: 5.73 µM; half-life [9]: 7.9 h; half-life [10]: 1.84 h; half-life [11]: 2.3 h; bioavailability [12]: 50%; bioavailability [13]: 85% |
| N#Cc1c2n(c3c(N4CCN(CCc5ccc(F)c(F)c5)CC4)nc(-c4cccnc4)nc13)CCCC2 | 0.218 |  |  |
| Cc1ccccc1-c1nc(N2CCN(CCc3ccc(F)c(F)c3)CC2)c2c(n1)c(C#N)c1n2CCCC1 | 0.62 | 18 |  |
| N#Cc1c2n(c3c(N4CCN(CCc5ccc(F)c(F)c5)CC4)nc(-c4ccncc4)nc13)CCCC2 | 0.105 | 1.31 |  |
| N#Cc1c2n(c3c(NCCN4CCc5ccccc5C4)ncnc13)CCCC2 | 6.35 | > 50 |  |
| O=C(c1ccccc1)c1c2n(c3c(N4CCN(CCc5ccccc5)CC4)ncnc13)CCCC2 | 1.37 | 10.7 |  |
| N#Cc1c2n(c3c(N4CCN(CCCc5ccccc5)CC4)ncnc13)CCCC2 | 7.35 | 13 |  |
| N#Cc1c2n(c3c(N4CCN(CCc5ccccc5[N+](=O)[O-])CC4)ncnc13)CCCC2 | 1.41 | > 50 |  |
| N#Cc1c2n(c3c(N4CCN(CCc5ccccc5)CC4)nc(-c4ccccc4)nc13)CCCC2 | 0.715 | 5 |  |
| N#Cc1c2n(c3c(N4CCN(CCc5c[nH]c6ccccc56)CC4)ncnc13)CCCC2 | 0.6 | 5.82 |  |
| N#Cc1c2n(c3c(N4CCN(CC(=O)c5ccccc5)CC4)ncnc13)CCCC2 | 1.85 | 23 |  |
| COC(=O)c1c2n(c3c(N4CCN(CCc5ccccc5)CC4)ncnc13)CCCC2 | 0.91 | 16.5 |  |
| CCC(=O)c1c2n(c3c(N4CCN(CCc5ccccc5)CC4)ncnc13)CCCC2 | 2.8 | > 50 |  |
| N#Cc1c2n(c3c(NCCc4ccccc4)ncnc13)CCCC2 | 6.3 | 16 |  |
